Measurements pooled from the literature.
Target: Cytochrome P450 2C19 (CYP2C19, Homo sapiens, UniProt P33261)
Read-out: enzyme activity
Action: inhibitor

C[C@@H](c1ccc2nccn2c1)n1nnc2ncc(-c3cnn(C)c3)nc21 — IC50 (human, liver microsomes; pH 7.4): 100 µM
N=C(N)NCc1ccc(NC(=O)C23CCC(C(=O)Nc4ccc(C5=CCN(C(=N)N)CC5)cc4)(CC2)CC3)cc1 — inhibition (liver microsomes; 10 µM): 28.6%
O=C(Nc1c2c(cc3c1CCC3)CCC2)NS(=O)(=O)/C=C/c1nccs1 — inhibition (human, liver microsomes; 2 µM, pH 7.4): 8.8%
CCN(Cc1cnc2nc(N)nc(N)c2n1)c1ccc(C(=O)N2CCC(C(=O)OC)CC2)cc1 — inhibition (luciferase; 10 µM): -11.1%
CCc1cc(/C(C)=N/OCc2ccc(C3CCCCC3)c(C(F)(F)F)c2)ccc1CN1CC(C(=O)O)C1 — inhibition (human, liver microsomes; 100 µM, 20 min): 9.4%
Nc1nc(N)c2nc(CNc3ccc(C(=O)N4CCC(C(=O)O)CC4)cc3)cnc2n1 — inhibition (luciferase; 10 µM): -18.1%
C=CC(=O)Nc1cc(Nc2nccc(Nc3cc(Cl)c(F)cc3C(C)(C)O)n2)c(OC)cc1N1CC[C@@H](N(C)C)C1 — inhibition (human, liver microsomes; 10 µM): < 20%
COc1ccc(Oc2ccc(CN(Cc3ccccc3)Cc3cnc4nc(N)nc(N)c4n3)cc2)cc1 — inhibition (luciferase; 10 µM): 102%
N=C(N)N1CC=C(c2coc(C(=O)Nc3ccc(C4=CCN(C(=N)N)CC4)c(F)c3)c2)CC1 — inhibition (liver microsomes; 10 µM): 2.2%
